The source of these data is ChEMBL document CHEMBL1138358, “Synthesis and in vivo antitumor evaluation of 2-methoxyestradiol 3-phosphate, 17-phosphate, and 3,17-diphosphate” (J Med Chem, 2007).

The subject of series [1] is Plasma. The series can be described thus: Drug level in Sprague-Dawley rat plasma at 1 mg/kg, iv assessed as 2-methoxyestradiol level after 15 mins. Set-up: dose 1 mg/kg, route intravenous. The class given is ADME, organism-based. To be noted: in vivo, 0.25 h. The gist of the method: (§1)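 Jugular-cannulated Sprague–Dawley rats were fasted overnight and given a single tail-vein dose in 45% (w/v) hydroxypropyl-β-cyclodextrin in water (0.5 mg/mL, 2 mL/kg). K-EDTA blood was drawn via the cannula and the plasma was frozen below −20 °C. Plasma was acidified with formic acid and analysed by negative-ion ESI LC-MS/MS (MRM). Standard curves were spiked into rat plasma.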

Another series relates to DU-145. The series can be described thus: Cytotoxicity against human DU145 cells. It counts as functional.
Another series concerns MDA-MB-435. The series can be described thus: Cytotoxicity against human MDA-MB-435 cells. It counts as functional.
Series [2] in a line: Drug level in Sprague-Dawley rat plasma at 1 mg/kg, iv after 30 mins. The class given is ADME, organism-based. Further details: dose 1 mg/kg, route intravenous. Put shortly: as §1
A further series relates to HCT-116. The series can be described thus: Cytotoxicity against human HCT116 cells. It counts as functional.
Series [3] concerns Plasma. The series can be described thus: Drug level in Sprague-Dawley rat plasma at 1 mg/kg, iv assessed as 2-methoxyestrone level after 15 mins. It counts as ADME, organism-based. Further details: dose 1 mg/kg, route intravenous. To be noted: in vivo, 0.25 h. The gist of the method: as §1
The subject of series [4] is Plasma. The series can be described thus: Drug level in Sprague-Dawley rat plasma at 1 mg/kg, iv assessed as 2-methoxyestradiol level after 120 mins. It counts as ADME, organism-based. Set-up: dose 1 mg/kg, route intravenous. To be noted: in vivo, 2 h. Put shortly:
as §1

A further series concerns SN12C. The series can be described thus: Cytotoxicity against human SN12C cells. It counts as functional.
For the next series, the system named is SF-539. The series can be described thus: Cytotoxicity against human SF539 cells. The class given is functional.
Series [5] deals with Plasma. The series can be described thus: Drug level in Sprague-Dawley rat plasma at 1 mg/kg, iv assessed as 2-methoxyestrone level after 30 mins. To be noted: in vivo, 0.5 h. Further details: dose 1 mg/kg, route intravenous. The class given is ADME, organism-based. Put shortly: as §1
A short description of series [6]: Drug level in Sprague-Dawley rat plasma at 1 mg/kg, iv after 15 mins. The class given is ADME, organism-based. Set-up: dose 1 mg/kg, route intravenous. Put shortly: as §1
In series [7] the test system is Plasma. The series can be described thus: Drug level in Sprague-Dawley rat plasma at 1 mg/kg, iv assessed as 2-methoxyestradiol level after 30 mins. It counts as ADME, organism-based. Set-up: dose 1 mg/kg, route intravenous. To be noted: in vivo, 0.5 h. The gist of the method: as §1
Series [8] concerns Plasma. The series can be described thus: Drug level in Sprague-Dawley rat plasma at 1 mg/kg, iv assessed as 2-methoxyestrone level after 5 mins. It counts as ADME, organism-based. Set-up: dose 1 mg/kg, route intravenous. Conditions: in vivo. The gist of the method:
as §1

Series [9] can be described thus: Drug level in Sprague-Dawley rat plasma at 1 mg/kg, iv after 60 mins. The class given is ADME, organism-based. Further details: dose 1 mg/kg, route intravenous. Put shortly:
as §1

In another series the test system is HOP-62. The series can be described thus: Cytotoxicity against human HOP62 cells. It counts as functional.
The nature of series [10]: Drug level in Sprague-Dawley rat plasma at 1 mg/kg, iv after 120 mins. It counts as ADME, organism-based. Set-up: dose 1 mg/kg, route intravenous. The gist of the method:
as §1

Series [11] relates to Plasma. The series can be described thus: Drug level in Sprague-Dawley rat plasma at 1 mg/kg, iv assessed as 2-methoxyestradiol level after 60 mins. It counts as ADME, organism-based. Further details: dose 1 mg/kg, route intravenous. Conditions: in vivo, 1 h. Put shortly: as §1
For series [12], the system named is Lewis lung carcinoma cell line. The series can be described thus: Antitumor activity against LLC cells inoculated in C57BL/6J mouse assessed as lung weight at 200 mg/kg, ip qd for 12 days. It counts as functional. To be noted: route intraperitoneal. The gist of the method:
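LLC cells in exponential growth were harvested by brief trypsinization (0.25% trypsin, 0.02% EDTA, 1 min, 37 °C), washed and resuspended at 5 × 10⁵ cells/mL in Ca²⁺/Mg²⁺-free PBS. Mice were housed under SPF conditions, with 10 per group. From day 3 after tumor cell injection, compound was given ip daily for 12 days. On day 15, mean lung weight was corrected for non-tumor-bearing lung weight. T/C = (A − C)/(B − C) versus vehicle (0.1 mL).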

A short description of series [13]: Drug level in Sprague-Dawley rat plasma at 1 mg/kg, iv after 5 mins. The class given is ADME, organism-based. Set-up: dose 1 mg/kg, route intravenous. The gist of the method: as §1
The subject of series [14] is Plasma. The series can be described thus: Drug level in Sprague-Dawley rat plasma at 1 mg/kg, iv assessed as 2-methoxyestradiol level after 5 mins. To be noted: in vivo. It counts as ADME, organism-based. Set-up: dose 1 mg/kg, route intravenous. The gist of the method:
as §1

The test system of a further series is UACC-62. The series can be described thus: Cytotoxicity against human UACC62 cells. The class given is functional.
Series [15] relates to Plasma. The series can be described thus: Drug level in Sprague-Dawley rat plasma at 1 mg/kg, iv assessed as 2-methoxyestrone level after 60 mins. Conditions: in vivo, 1 h. The class given is ADME, organism-based. Set-up: dose 1 mg/kg, route intravenous. Put shortly:
as §1

The subject of another series is OVCAR-3. The series can be described thus: Cytotoxicity against human OVCAR-3 cells. The class given is functional.
For series [16], the system named is Plasma. The series can be described thus: Drug level in Sprague-Dawley rat plasma at 1 mg/kg, iv assessed as 2-methoxyestrone level after 120 mins. The class given is ADME, organism-based. Set-up: dose 1 mg/kg, route intravenous. Conditions: in vivo, 2 h. The gist of the method:
as §1

Series [17] concerns Lewis lung carcinoma cell line. The series can be described thus: Antitumor activity against LLC cells inoculated in C57BL/6J mouse assessed as lung weight at 100 mg/kg, ip qd for 12 days. The class given is functional. To be noted: route intraperitoneal. The gist of the method: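 LLC cells in exponential growth were harvested by brief trypsinization (1 min, 37 °C), washed, and resuspended at 5 × 10⁵ cells/mL in Ca²⁺/Mg²⁺-free PBS before injection into SPF-housed mice. From day 3 after injection, groups of 10 mice were dosed ip daily for 12 days. On day 15, mean lung weight was corrected for non-tumor-bearing lung weight. T/C = (A − C)/(B − C).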

`COc1cc2c(cc1O)CC[C@@H]1[C@@H]2CC[C@]2(C)[C@@H](O)CC[C@@H]12` [2-METHOXYESTRADIOL]: the Cp with Plasma [1] came to 168 ng/mL; in the series on Plasma [3] it was 5 ng/mL; in the series with Plasma [4], 5 ng/mL; in the series with Plasma [5], 5.4 ng/mL; in the series with Plasma [7], 44.7 ng/mL; with Plasma [8], 6.3 ng/mL. Further, the Cp with Plasma [11] worked out at 11.3 ng/mL; with Plasma [14] it was 764 ng/mL; in the series with Plasma [15] it was 5 ng/mL; with Plasma [16], 5 ng/mL. In addition, the concentration for 50% growth inhibition (GI50) in the series with DU-145 was found to be 1.8 µM; in the series with MDA-MB-435 it was 0.08 µM; with HCT-116, 0.47 µM; with SN12C, 0.95 µM; in the series with SF-539, 0.32 µM; with HOP-62, 0.7 µM. The GI50 was found to be 0.36 µM with UACC-62 and 0.21 µM in the series with OVCAR-3. In addition, the concentration at 0.5 h in [2] turned out to be 44.7 ng/mL. The molecule also gave a concentration at 0.25 h in series [6] of 168 ng/mL. Also, in series [9], the concentration at 1 h is 11.3 ng/mL. The molecule further returned a concentration at 2 h in [10] of 5 ng/mL. Also, the Activity in [12] is on record as 0.44 g. In series [13], the concentration at 5 min was found to be 764 ng/mL.
With `COc1cc2c(cc1O)CC[C@@H]1[C@@H]2CC[C@]2(C)C(=O)CC[C@@H]12`, the Cp in the series on Plasma [4] came out at 5 ng/mL.
On to `CCOP(=O)(OCC)O[C@H]1CC[C@H]2[C@@H]3CCc4cc(O)c(OC)cc4[C@H]3CC[C@]12C`, for which the concentration for 50% growth inhibition (GI50) amounted to 13.2 µM in the series on MDA-MB-435; 19 µM with HCT-116; 17.4 µM with SN12C; 19.5 µM in the series on SF-539; 14.4 µM in the series with UACC-62; 15.1 µM in the series with OVCAR-3.
For `COc1cc2c(cc1OP(=O)(O)O)CC[C@@H]1[C@@H]2CC[C@]2(C)[C@@H](OP(=O)(O)O)CC[C@@H]12`, the 50% growth inhibitory concentration (GI50) in the series on DU-145, in the series on MDA-MB-435, with HCT-116, in the series on SN12C, in the series with HOP-62 and in the series on UACC-62 was above 100 µM each time. The molecule also came in with a GI50 in the series on OVCAR-3 above 100 µM.
Regarding `COc1cc2c(cc1OP(=O)([O-])O)CC[C@@H]1[C@@H]2CC[C@]2(C)[C@@H](O)CC[C@@H]12.[Na+]`, the Cp in the series on Plasma [1] was found to be 57.3 ng/mL; with Plasma [3], 12.7 ng/mL; in the series on Plasma [4], 5 ng/mL; in the series with Plasma [5], 8.8 ng/mL; in the series with Plasma [7] it was 22.3 ng/mL; in the series with Plasma [8] it was 16.3 ng/mL. Also, the Cp was 5.3 ng/mL in the series with Plasma [11], 153.4 ng/mL in the series on Plasma [14], 2.7 ng/mL in the series with Plasma [15] and 5 ng/mL with Plasma [16]. The 50% growth inhibitory concentration (GI50) was 2.95 µM in the series with DU-145; 0.11 µM in the series with MDA-MB-435; 1.45 µM in the series on HCT-116; 1.31 µM in the series on SN12C; 0.66 µM in the series with SF-539; 0.69 µM in the series with HOP-62. Besides, the GI50 in the series with UACC-62 turned out to be 1.32 µM; with OVCAR-3, 0.34 µM. In addition, the Activity is given as 0.44 g in series [17] and 0.23 g in series [12]. The same molecule displayed a concentration at 0.5 h in series [2] of 7.1 ng/mL. In addition, in series [6], the concentration at 0.25 h was 31.3 ng/mL. Besides, the concentration at 1 h in series [9] was 1.2 ng/mL. Besides, in series [10], the concentration at 2 h is below 1 ng/mL. This molecule also had a concentration at 5 min in [13] of 366 ng/mL.
Take `CCOP(=O)(OCC)Oc1cc2c(cc1OC)[C@H]1CC[C@]3(C)[C@@H](OP(=O)(OCC)OCC)CC[C@H]3[C@@H]1CC2`: the concentration for 50% growth inhibition (GI50) was 13.8 µM in the series with DU-145; 56.2 µM in the series on MDA-MB-435; 20.4 µM in the series with HCT-116; 16.6 µM in the series with SN12C; 19.5 µM with SF-539; 21.9 µM in the series with HOP-62. For the same molecule, the GI50 in the series on UACC-62 came to 11.5 µM; in the series with OVCAR-3, 55 µM.
`COc1cc2c(cc1O)CC[C@@H]1[C@@H]2CC[C@]2(C)[C@@H](OP(=O)(O)O)CC[C@@H]12`: the Cp in the series on Plasma [1] came out at 15 ng/mL; with Plasma [3], 5 ng/mL; in the series with Plasma [4], 5 ng/mL; with Plasma [5], 5 ng/mL; in the series with Plasma [7], 9.2 ng/mL; in the series with Plasma [8], 5 ng/mL. In addition, the Cp was found to be 5 ng/mL in the series with Plasma [11], 34.1 ng/mL in the series on Plasma [14], 5 ng/mL in the series with Plasma [15] and 5 ng/mL with Plasma [16]. Besides, the GI50 in the series on MDA-MB-435 is 20 µM; in the series with HCT-116, 87.1 µM; in the series with SN12C, above 100 µM; in the series on SF-539 it was 75.9 µM; with UACC-62, 38 µM. In [2], this molecule came in with a concentration at 0.5 h of 138 ng/mL. Further, the concentration at 0.25 h in series [6] amounted to 351 ng/mL. In series [9], the concentration at 1 h stood at 21.2 ng/mL. Moreover, the concentration at 2 h in series [10] worked out at 6.9 ng/mL. In addition, the concentration at 5 min in [13] is 1320 ng/mL.

The term GI50 denotes the concentration at which growth is held to half of that of the control. The low end stands for greater sensitivity of the cells, the high end for lower sensitivity of the cells.
